Test results taken from ChEMBL document CHEMBL1129933, “Tyrosine kinase inhibitors. 6. Structure-activity relationships among N- and 3-substituted 2,2'-diselenobis(1H-indoles) for inhibition of protein tyrosine kinases and comparative in vitro and in vivo studies against selected sulfur congeners” (J Med Chem, 1997).
pIC50: −log10 of the molar value.

Tests used:
[1] = target: Epidermal growth factor receptor (Homo sapiens, UniProt P00533); test: Inhibition of epidermal growth factor receptor (EGFr)
Chain of Epidermal growth factor receptor (P00533 whole entry): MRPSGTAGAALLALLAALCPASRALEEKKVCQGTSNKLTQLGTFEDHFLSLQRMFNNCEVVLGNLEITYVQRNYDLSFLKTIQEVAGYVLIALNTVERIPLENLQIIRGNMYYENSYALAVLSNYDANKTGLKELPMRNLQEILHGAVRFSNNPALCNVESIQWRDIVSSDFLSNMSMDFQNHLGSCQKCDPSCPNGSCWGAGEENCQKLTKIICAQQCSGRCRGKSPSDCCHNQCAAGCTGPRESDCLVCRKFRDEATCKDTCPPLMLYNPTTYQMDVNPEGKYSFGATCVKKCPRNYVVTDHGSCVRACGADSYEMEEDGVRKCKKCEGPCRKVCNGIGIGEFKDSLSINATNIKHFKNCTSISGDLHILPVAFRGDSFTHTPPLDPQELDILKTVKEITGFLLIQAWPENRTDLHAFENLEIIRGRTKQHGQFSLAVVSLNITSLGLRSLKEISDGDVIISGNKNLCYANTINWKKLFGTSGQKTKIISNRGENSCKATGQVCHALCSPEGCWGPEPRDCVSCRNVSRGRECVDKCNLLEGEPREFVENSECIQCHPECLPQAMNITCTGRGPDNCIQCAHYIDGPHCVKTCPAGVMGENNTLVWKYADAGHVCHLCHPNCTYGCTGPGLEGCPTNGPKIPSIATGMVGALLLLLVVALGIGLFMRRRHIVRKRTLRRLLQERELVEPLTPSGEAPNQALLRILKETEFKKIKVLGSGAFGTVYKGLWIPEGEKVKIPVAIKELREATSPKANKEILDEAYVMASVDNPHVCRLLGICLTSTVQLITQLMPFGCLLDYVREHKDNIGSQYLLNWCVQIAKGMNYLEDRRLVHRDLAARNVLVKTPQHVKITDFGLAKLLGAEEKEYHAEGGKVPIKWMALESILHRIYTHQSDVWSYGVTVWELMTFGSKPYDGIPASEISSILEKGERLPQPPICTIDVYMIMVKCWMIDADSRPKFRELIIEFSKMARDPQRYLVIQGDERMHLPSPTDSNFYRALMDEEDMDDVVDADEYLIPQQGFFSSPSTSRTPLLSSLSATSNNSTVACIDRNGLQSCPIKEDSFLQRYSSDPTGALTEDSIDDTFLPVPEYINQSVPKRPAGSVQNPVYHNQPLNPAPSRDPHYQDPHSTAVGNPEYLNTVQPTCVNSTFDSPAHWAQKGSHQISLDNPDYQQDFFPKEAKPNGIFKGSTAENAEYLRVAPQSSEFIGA

M5076 [2] = test: In vivo activity against murine M5076 sarcoma, net cell kill at 3.0 mg/kg ip dose at 4 hour intervals 3x per day for 9 days; assay type: functional, Mus musculus; details: route intraperitoneal
Method in brief: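 Tumors were passaged in C57BL/6 mice; B6C3F1 mice (18-22 g, randomized) were implanted on day 0 ip with counted tumor cells or sc with fragments. Dosing was ip bolus, daily or q4h ×3 daily, by average cage weight. Vehicle was distilled H2O or 10% DMA in 50 mM lactic acid buffer, pH 4.0. Net cell kill = log reduction in tumor burden between first and last treatments.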

Colon 26 [3] = test: In vivo activity against murine colon 26 tumor, net cell kill at 1.5 mg/kg ip dose for 9 days; assay type: functional, Mus musculus; details: route intraperitoneal
Method in brief: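 Colon 26 was passaged in BALB/c mice; tested in CD2F1 mice (18-22 g, randomized) implanted on day 0 ip with counted cells or sc with fragments. Dosing was ip bolus, daily or q4h ×3 daily, by average cage weight. Vehicle was distilled H2O or 10% DMA in 50 mM lactic acid, pH 4.0. Net cell kill = log tumor-burden reduction between first and last treatments.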

Colon 26 [4] = test: In vivo activity against murine colon 26, percent treated/control tumor mass at 0.75 mg/kg ip dose at 4 hour intervals 3x a day for 9 days; assay type: functional, Mus musculus; details: route intraperitoneal
Method in brief: (§1)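 Murine tumours were maintained by serial transplantation (~30 mg fragments every 2 weeks): B16 in C57BL/6 and colon 26 in BALB/c. They were tested in F1 hosts, B6C3F1 for B16 and CD2F1 for colon 26, weighing 18-22 g. Treatment was ip daily or q4h ×3 for 9 days. Weight change was the difference between mean group weights on the last and first treatment days, from life-span assays.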

Colon 26 [5] = test: In vivo activity against murine colon 26, percent treated/control tumor mass at 1.5 mg/kg ip dose for 9 days; assay type: functional, Mus musculus; details: route intraperitoneal; method in brief: as §1
A-431 [6] = test: In vivo activity against human A431 epidermoid xenograft, weight change after 10 mg/kg sc dose for 9-15 days; assay type: functional; details: route subcutaneous
Method in brief: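 Nude mice (NCr nu/nu, 18-22 g) bearing sc A431 fragments in the right axilla (day 0) received continuous sc infusion from an Alzet miniosmotic pump implanted under ketamine-xylazine. Pumps were removed or replaced under lidocaine-epinephrine for longer therapy, in 7-day and 27-day studies. Daily dose was the maximum deliverable without significant precipitation. Weight change was taken as the maximum treatment-related loss.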

B16 [7] = test: In vivo activity against murine B16 melanoma, percent treated/control tumor mass at 0.75 mg/kg ip dose at 4 hour intervals 3x a day for 9 days; assay type: functional, Mus musculus; details: route intraperitoneal; method in brief: as §1
Colon 26 [8] = test: In vivo activity against murine colon 26, weight change after 1.5 mg/kg ip dose for 9 days; assay type: functional, Mus musculus; details: route intraperitoneal; method in brief: as §1
B16 [9] = test: In vivo activity against murine B16 melanoma, weight change after 0.75 mg/kg ip dose at 4 hour intervals 3x a day for 9 days; assay type: functional, Mus musculus; details: route intraperitoneal; method in brief: as §1
[10] = target: Fibroblast growth factor receptor (Mus musculus, UniProt P21803+Q03142+P16092+Q61851); test: Inhibition of fibroblast growth factor (bFGF)-mediated autophosphorylation of FGF-R in Swiss 3T3 mouse fibroblasts; assay type: functional
Method in brief: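 Swiss 3T3 fibroblasts were treated 2 h with a range of compound concentrations, then stimulated for 5 min with growth factor (bFGF). Receptor tyrosine phosphorylation was read by extraction and western blotting.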

[11] = Inhibition of protein synthesis; assay type: functional
Method in brief: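 Log-phase cells were drug-treated for 2 h, then exposed for 2 h to 1 µM [methyl-3H]thymidine (DNA), [5-3H]uridine (RNA) or (S)-[4,5-3H]leucine (protein), each at 1 µCi/nmol. Cells were trypsinized into ice-cold 15% TCA, and precipitates were collected on glass-fibre filters, washed, and counted by scintillation.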

[12] = target: Epidermal growth factor receptor (Mus musculus) (UniProt Q01279); test: Inhibition of epidermal growth factor receptor (EGFr) autophosphorylation
Chain of Epidermal growth factor receptor (Mus musculus) (Q01279 whole entry, looked up): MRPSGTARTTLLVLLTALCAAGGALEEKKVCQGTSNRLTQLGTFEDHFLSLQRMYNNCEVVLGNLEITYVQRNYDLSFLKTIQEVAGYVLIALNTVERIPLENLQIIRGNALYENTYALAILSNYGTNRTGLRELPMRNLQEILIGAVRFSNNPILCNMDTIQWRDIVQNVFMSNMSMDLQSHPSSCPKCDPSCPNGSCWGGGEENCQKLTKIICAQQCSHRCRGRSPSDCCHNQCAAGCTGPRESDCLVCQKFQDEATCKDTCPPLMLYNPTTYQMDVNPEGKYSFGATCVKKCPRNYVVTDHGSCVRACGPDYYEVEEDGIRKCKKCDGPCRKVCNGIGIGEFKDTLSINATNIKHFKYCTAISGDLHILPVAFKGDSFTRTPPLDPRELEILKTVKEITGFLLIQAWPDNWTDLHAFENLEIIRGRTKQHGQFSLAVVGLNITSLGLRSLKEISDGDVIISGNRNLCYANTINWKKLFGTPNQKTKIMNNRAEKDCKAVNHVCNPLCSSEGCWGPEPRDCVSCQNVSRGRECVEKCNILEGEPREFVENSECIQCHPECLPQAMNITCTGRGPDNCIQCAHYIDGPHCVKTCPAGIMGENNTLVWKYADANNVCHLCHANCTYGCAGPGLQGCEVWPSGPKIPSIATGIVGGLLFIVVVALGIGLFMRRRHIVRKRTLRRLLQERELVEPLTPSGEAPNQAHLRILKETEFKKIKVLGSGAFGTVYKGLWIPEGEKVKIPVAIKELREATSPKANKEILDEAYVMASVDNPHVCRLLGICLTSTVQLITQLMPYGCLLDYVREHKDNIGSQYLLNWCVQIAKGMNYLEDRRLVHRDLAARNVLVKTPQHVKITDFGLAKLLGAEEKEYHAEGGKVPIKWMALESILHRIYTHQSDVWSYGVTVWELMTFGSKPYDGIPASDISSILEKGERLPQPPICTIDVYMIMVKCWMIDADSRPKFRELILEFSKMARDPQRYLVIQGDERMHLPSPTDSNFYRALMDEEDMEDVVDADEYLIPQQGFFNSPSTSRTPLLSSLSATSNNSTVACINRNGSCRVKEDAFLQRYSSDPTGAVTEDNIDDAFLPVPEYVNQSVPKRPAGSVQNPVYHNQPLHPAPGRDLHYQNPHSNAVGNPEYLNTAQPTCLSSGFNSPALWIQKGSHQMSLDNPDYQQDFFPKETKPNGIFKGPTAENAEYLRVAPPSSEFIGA

M5076 [13] = test: In vivo activity against murine M5076 sarcoma, tumor growth delay (T-C) at 3.0 mg/kg ip dose at 4 hour intervals 3x a day for 9 days; details: route intraperitoneal
A-431 [14] = test: In vivo activity against human A431 epidermoid xenograft, tumor growth delay (T-C) at 9 mg/kg administered subcutaneously for 1-27 days; details: route subcutaneous
MCF7 = test: In vivo activity against human MCF-7 xenograft, tumor growth delay (T-C) at 3.0 mg/kg ip dose at 4 hour intervals 3x a day for 5-11 days; details: route intraperitoneal

NC(Cc1c(SSc2[nH]c3ccccc3c2CC(N)C(=O)NCc2ccccc2)[nH]c2ccccc12)C(=O)NCc1ccccc1 (stereo not given)
pIC50 [1]: 5.13 | Net cell kill (M5076 [2]): -0.8 log10 | Net cell kill (Colon 26 [3]): -0.3 log10 | T/C (Colon 26 [4]): 119% | T/C (Colon 26 [5]): 115% | Weight change (A-431 [6]): -1.2 g | T/C (B16 [7]): 99% | Weight change (Colon 26 [8]): 1.8 g | Weight change (B16 [9]): 1.1 g | IC50 [10]: 2.3 µM | pIC50 [11]: 6.22 | pIC50 [12]: < 4.00 | T-C (M5076 [13]): 0.7 days | T-C (A-431 [14]): 1 days | T-C (MCF7): 1 days
